How the values were obtained:
Canis familiaris [1] = experiment: In vivo percent coronary flow in Mongrel dogs after administration at 3 mg/Kg (iv); format: functional, Canis lupus familiaris
In short: (§1)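 Overnight-fasted mongrel dogs of either sex (15–25 kg), pentobarbital 25 mg/kg iv (maintenance 1 mg/kg iv) plus levopromazine 0.5 mg/kg im. Femoral-vein injections at 0.3–1 and 3 mg/kg; coronary flow increase given as percent of the period before the 3 mg/kg injection.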

Sus scrofa [2] = organism: Sus scrofa; experiment: Antagonism of calcium-induced contraction of a depolarized coronary in pig; format: functional; set-up: unit not given beside the values
In short: (§2)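 Helical pig coronary strips (2–2.5 cm long, 3–4 mm wide) at 0.5 g resting tension in modified Krebs-Henseleit (1.25 mmol/L CaCl2), depolarized, contracted with calcium. Antagonist added 30 min beforehand. Result as pA2 (Arunlakshana–Schild) or pD2' (Ariens–Van Rossum, for noncompetitive antagonism).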

Rattus norvegicus [3] = organism: Rattus norvegicus; experiment: Alpha-adrenolytic activity (pA2) on the descending thoracic branch of the rat aorta; format: functional
In short: (§3)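 Rat aortic strips held at 2 g resting tension, left about 2 h to stabilize; antagonist put in the bath 30 min before agonist challenge. pA2 by Arunlakshana–Schild analysis as developed by Miesch et al.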

Canis familiaris [4] = experiment: In vivo percent coronary flow in Mongrel dogs after administering 3 mg/Kg (iv) of the compound; Insoluble; format: functional, organism-based; conditions: Canis lupus familiaris; in short: as §1
Sus scrofa [5] = organism: Sus scrofa; experiment: Antagonism of calcium-induced contraction on the depolarized coronary of pig; Insoluble; format: functional, organism-based; in short: as §2
Rattus norvegicus [6] = organism: Rattus norvegicus; experiment: Alpha-adrenolytic activity (pA2) on the descending thoracic branch of the rat aorta; Insoluble; format: functional, organism-based; in short: as §3
Rattus norvegicus [7] = organism: Rattus norvegicus; experiment: Alpha-adrenolytic activity on the descending thoracic branch of the rat aorta; format: functional
In short: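 Isolated aorta preparation set at 2 g resting tension and stabilized about 2 h. Antagonist was added to the bath 30 min before the assay. Competitive antagonism was expressed as pA2 (Arunlakshana–Schild method). Noncompetitive antagonism was expressed as pD2' (Ariens–Van Rossum calculation).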

Row | Compound | Coronary flow (Canis familiaris [1]) | Ca2+ antagonism (Sus scrofa [2]) | Alpha-adrenolytic activity (Rattus norvegicus [3]) | Coronary flow (Canis familiaris [4]) | Ca2+ antagonism (Sus scrofa [5]) | Alpha-adrenolytic activity (Rattus norvegicus [6]) | Alpha-adrenolytic activity (Rattus norvegicus [7])
1 | CC(Cc1ccccc1)NCCC(C1CCCCC1)C1CCCCC1.O=C(O)/C=C\C(=O)O (stereo not given) | 42 | 5.2 | <5 |  |  |  | 
2 | O=[N+]([O-])O.c1ccc(C(CNC2CCCC2)C2CCCCC2)cc1 (stereo not given) | 38.5 | 6.2 | 5.9 |  |  |  | 
3 | CN(CCC(C1CCCCC1)C1CCCCC1)C1CCCCC1.O=C(O)/C=C\C(=O)O | 67 | 4.85 | 6.15 |  |  |  | 
4 | Cl.c1ccc(C(CCNC2CCCCC2)C2CCCCC2)cc1 (stereo not given) | 156 | 5.8 | 6.8 |  |  |  | 
5 | CC(CCc1ccccc1)NCCC12CC3CC(CC(C3)C1)C2.O=C(O)/C=C\C(=O)O (stereo not given) | 215 | 5.1 | 7.15 |  |  |  | 
6 | CC(CCc1ccccc1)NCCC(C1CCCCC1)C1CCCCC1 (stereo not given) |  |  |  | Insoluble | Insoluble | Insoluble | 
7 | Cc1ccc(C(CNC2CCCCC2)C2CCCCC2)cc1.O=C(O)/C=C\C(=O)O (stereo not given) | 68 | 6 | 6.55 |  |  |  | 
8 | C1CCC(NCCC(C2CCCCC2)C2CCCCC2)CC1.Cl | 130 | 4.85 | 7.25 |  |  |  | 
9 | CC(Cc1ccccc1)NCCC12CC3CC(CC(C3)C1)C2.O=C(O)/C=C\C(=O)O (stereo not given) | 146 | 4.85 | 7.3 |  |  |  | 
10 | C1CCC(NCCCCC(C2CCCCC2)C2CCCCC2)CC1 |  |  |  | Insoluble | Insoluble | Insoluble | 
11 | CC(CCc1ccccc1)NCC(c1ccccc1)C1CCCCC1.O=C(O)/C=C\C(=O)O (stereo not given) | 71.5 | 6.1 | 7.6 |  |  |  | 
12 | CC(Cc1ccc(O)cc1)NCC(c1ccccc1)C1CCCCC1.O=[N+]([O-])O (stereo not given) | 105 | 4.8 |  |  |  |  | 6.35
13 | CC(Cc1ccccc1)NCC(c1ccccc1)C1CCCCC1.O=C(O)/C=C\C(=O)O (stereo not given) | 157 | 6.2 | 6.9 |  |  |  | 
14 | COc1ccc(CCNCCC(C2CCCCC2)C2CCCCC2)cc1OC.O=C(O)/C=C\C(=O)O | 44.5 | 4.1 |  |  |  |  | 6.3
15 | CC(C)(C)NCC(c1ccccc1)C1CCCCC1.Cl (stereo not given) | 104.5 | <4.5 | 7.25 |  |  |  | 
16 | Cl.Oc1ccc(C(CNC2CCCCC2)C2CCCCC2)cc1 (stereo not given) | 133.5 | 4.5 |  |  |  |  | 7.1
17 | COc1ccc(CCNCCC23CC4CC(CC(C4)C2)C3)cc1OC.Cl | 133 | 4.8 |  |  |  |  | 7.35
18 | C1CCC(C(CC2CCCCN2)C2CCCCC2)CC1 (stereo not given) [PERHEXILINE] | 37.5 | 5.2 | 6.7 |  |  |  | 
19 | COc1ccc(CCNCC(c2ccccc2)C2CCCCC2)cc1OC.O=C(O)/C=C\C(=O)O (stereo not given) | 73 | 3.6 |  |  |  |  | 7.25
20 | C1CCC(NC(C2CCCCC2)C2CCCCC2)CC1.Cl | 194 | 5.45 | 6.2 |  |  |  | 
21 | CN1CCCCC1CC(C1CCCCC1)C1CCCCC1 (stereo not given) | 135 | 5.3 | 6.9 |  |  |  | 
22 | C1CCC(NCCCC(C2CCCCC2)C2CCCCC2)CC1.Cl | 95.5 | 4.6 | 6.05 |  |  |  | 
23 | COc1ccc(CC(C)NCC(c2ccccc2)C2CCCCC2)cc1.O=C(O)/C=C\C(=O)O (stereo not given) | 100.5 | 5.1 |  |  |  |  | 6
24 | C1CCC(NCCC23CC4CC(CC(C4)C2)C3)CC1.O=C(O)/C=C\C(=O)O | 99 | 4.7 | 6.75 |  |  |  | 
25 | O=[N+]([O-])O.c1ccc(C(CNC2CCCCC2)C2CCCCC2)cc1 (stereo not given) | 62 | 4.6 | 7.9 |  |  |  | 

— ChEMBL document CHEMBL1122077, “Synthesis and cardiovascular activity of a new series of cyclohexylaralkylamine derivatives related to perhexiline” (1982)
